Results: ChEMBL document CHEMBL4706590, “Design and characterization of cereblon-mediated androgen receptor proteolysis-targeting chimeras” (Eur J Med Chem, 2020)

Tested on: VCaP
Assay: Antiproliferative activity against human VCaP cells assessed as reduction in cell viability after 6 days by CellTiter-Glo assay
Type: functional
Conditions: 144 h, time 6 day
How it was run: (§1)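 LNCaP seeded at 1.5 × 10³ and VCaP at 4 × 10³ cells per well in 96-well plates. Cells grown in IMDM with 10% FBS and antibiotic-antimycotic at 37 °C, 5% CO2, with DMSO as vehicle. IC50 from nonlinear regression of log(inhibitor) versus response.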

SMILES	CC50
CC1(C)[C@H](NC(=O)c2ccc(N3CCN(CCC4CCN(c5cccc6nnn(C7CCC(=O)NC7=O)c(=O)c56)CC4)CC3)cc2)C(C)(C)[C@H]1Oc1ccc(C#N)c(Cl)c1 (stereo partly specified)	1.58 µM

Biological target: T1, Protein cereblon/Androgen receptor (Homo sapiens, UniProt P10275+Q96SW2)
Assay: Protac activity at CRBN/AR in human LNCaP cells assessed as AR degradation at 10 uM by Western blotting analysis relative to control
Type: cell-based
Conditions: not given
How it was run: (§2)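 LNCaP (IMDM) or 22RV1 (RPMI 1640) cells with 10% FBS at 37 °C, 5% CO2, treated with DMSO vehicle as control. Cells lysed in RIPA buffer (50 mM Tris-HCl pH 7.5, 150 mM NaCl, 1% Triton X-100, 0.1% SDS, 0.5% deoxycholate, protease inhibitors). Protein quantified by Bradford assay. Immunoblotted for AR with tubulin as loading control, HRP chemiluminescence detection.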

T1 sequence (P10275 whole entry, looked up): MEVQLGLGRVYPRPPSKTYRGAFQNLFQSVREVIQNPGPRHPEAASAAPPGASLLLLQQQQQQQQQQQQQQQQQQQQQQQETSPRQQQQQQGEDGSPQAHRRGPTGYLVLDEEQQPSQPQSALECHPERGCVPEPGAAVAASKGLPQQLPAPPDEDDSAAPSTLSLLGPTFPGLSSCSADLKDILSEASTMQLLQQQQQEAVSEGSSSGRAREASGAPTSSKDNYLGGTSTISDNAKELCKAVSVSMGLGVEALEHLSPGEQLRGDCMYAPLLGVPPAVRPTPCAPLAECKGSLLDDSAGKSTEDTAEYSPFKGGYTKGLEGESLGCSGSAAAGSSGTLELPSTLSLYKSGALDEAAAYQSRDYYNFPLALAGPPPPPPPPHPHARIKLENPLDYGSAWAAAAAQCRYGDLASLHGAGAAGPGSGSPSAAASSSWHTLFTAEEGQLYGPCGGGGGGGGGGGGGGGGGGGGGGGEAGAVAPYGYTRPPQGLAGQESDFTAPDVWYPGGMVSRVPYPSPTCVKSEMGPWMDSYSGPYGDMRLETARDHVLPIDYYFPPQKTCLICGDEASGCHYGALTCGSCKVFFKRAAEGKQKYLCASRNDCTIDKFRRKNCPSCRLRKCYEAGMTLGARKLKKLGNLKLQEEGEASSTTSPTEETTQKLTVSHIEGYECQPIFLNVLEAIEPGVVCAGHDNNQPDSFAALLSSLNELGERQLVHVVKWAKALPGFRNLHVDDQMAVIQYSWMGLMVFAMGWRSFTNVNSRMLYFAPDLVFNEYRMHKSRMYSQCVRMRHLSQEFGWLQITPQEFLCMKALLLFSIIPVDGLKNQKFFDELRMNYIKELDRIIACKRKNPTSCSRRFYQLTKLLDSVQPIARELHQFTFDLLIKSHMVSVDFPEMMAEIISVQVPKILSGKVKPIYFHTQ
T1 sequence (Q96SW2 whole entry, looked up): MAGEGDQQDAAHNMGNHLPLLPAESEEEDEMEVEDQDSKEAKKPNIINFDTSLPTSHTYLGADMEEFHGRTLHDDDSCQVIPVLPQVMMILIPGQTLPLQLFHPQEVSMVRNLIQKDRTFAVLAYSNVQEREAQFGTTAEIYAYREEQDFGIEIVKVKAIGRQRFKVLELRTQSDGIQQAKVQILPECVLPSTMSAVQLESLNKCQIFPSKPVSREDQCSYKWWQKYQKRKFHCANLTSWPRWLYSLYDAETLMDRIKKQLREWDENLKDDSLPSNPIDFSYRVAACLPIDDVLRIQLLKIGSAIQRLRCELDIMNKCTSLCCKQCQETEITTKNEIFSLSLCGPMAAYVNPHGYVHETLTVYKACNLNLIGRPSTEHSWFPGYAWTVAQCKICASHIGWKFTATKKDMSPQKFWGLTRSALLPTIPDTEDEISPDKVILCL

SMILES	Activity
CC1(C)[C@H](NC(=O)c2ccc(N3CCN(C4CC5(CCN(c6cccc7nnn(C8CCC(=O)NC8=O)c(=O)c67)CC5)C4)CC3)cc2)C(C)(C)[C@H]1Oc1ccc(C#N)c(Cl)c1 (stereo partly specified)	71%
CC1(C)[C@H](NC(=O)c2ccc(N3CCN(CC4CCN(c5cccc6nnn(C7CCC(=O)NC7=O)c(=O)c56)CC4)CC3)cc2)C(C)(C)[C@H]1Oc1ccc(C#N)c(Cl)c1 (stereo partly specified)	78%
CC1(C)[C@H](NC(=O)c2ccc(N3CCN(CC4CCN(C(=O)COc5ccc6nnn(C7CCC(=O)NC7=O)c(=O)c6c5)CC4)CC3)cc2)C(C)(C)[C@H]1Oc1ccc(C#N)c(Cl)c1 (stereo partly specified)	51%
CC1(C)[C@H](NC(=O)c2ccc(N3CCN(CC4CCN(c5ccc6c(=O)n(C7CCC(=O)NC7=O)nnc6c5)CC4)CC3)cc2)C(C)(C)[C@H]1Oc1ccc(C#N)c(Cl)c1 (stereo partly specified)	83%
CC1(C)[C@H](NC(=O)c2ccc(N3CCN(CCC4CCN(c5cccc6nnn(C7CCC(=O)NC7=O)c(=O)c56)CC4)CC3)cc2)C(C)(C)[C@H]1Oc1ccc(C#N)c(Cl)c1 (stereo partly specified)	90%

Tested on: LNCaP
Assay: Antiproliferative activity against human LNCaP cells assessed as reduction in cell viability after 6 days by CellTiter-Glo assay
Type: functional
Conditions: 144 h, time 6 day
How it was run: as §1

SMILES	CC50
CC1(C)[C@H](NC(=O)c2ccc(N3CCN(C4CC5(CCN(c6cccc7nnn(C8CCC(=O)NC8=O)c(=O)c67)CC5)C4)CC3)cc2)C(C)(C)[C@H]1Oc1ccc(C#N)c(Cl)c1 (stereo partly specified)	13.4 µM
CC1(C)[C@H](NC(=O)c2ccc(N3CCN(CC4CCN(c5cccc6nnn(C7CCC(=O)NC7=O)c(=O)c56)CC4)CC3)cc2)C(C)(C)[C@H]1Oc1ccc(C#N)c(Cl)c1 (stereo partly specified)	0.613 µM
CC1(C)[C@H](NC(=O)c2ccc(N3CCN(CC4CCN(C(=O)COc5ccc6nnn(C7CCC(=O)NC7=O)c(=O)c6c5)CC4)CC3)cc2)C(C)(C)[C@H]1Oc1ccc(C#N)c(Cl)c1 (stereo partly specified)	0.804 µM
CC1(C)[C@H](NC(=O)c2ccc(N3CCN(CCC4CCN(c5cccc6nnn(C7CCC(=O)NC7=O)c(=O)c56)CC4)CC3)cc2)C(C)(C)[C@H]1Oc1ccc(C#N)c(Cl)c1 (stereo partly specified)	> 10 µM

Tested on: not listed separately
Assay: Metabolic stability in mouse liver microsomes assessed as compound remaining at 1 uM after 30 mins in presence of NADPH-regenerating system
Type: ADME, Microsome
Conditions: read-out: Stabilty
How it was run: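 Mouse liver microsomes at 0.5 mg protein/mL in 100 mM PBS, pH 7.4. Reaction started with NADPH-regenerating solution (1.3 mM NADP+, 3.3 mM glucose-6-phosphate, 0.4 U/mL G6PDH, 3.3 mM MgCl2). Incubated 30 min at 37 °C, stopped with ice-cold acetonitrile, centrifuged. Percent remaining reported as mean ± SD, n = 3.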

SMILES	remaining at 0.5 h, 1 µM
O=C1CC2(CCCC2)CC(=O)N1CCCCN1CCN(c2ncccn2)CC1 [BUSPIRONE]	0.03%

Biological target: T1, Protein cereblon/Androgen receptor
Assay: Protac activity at CRBN/AR in human LNCaP cells assessed as AR degradation at 1 uM by Western blotting analysis relative to control
Type: cell-based
Conditions: not given
How it was run: as §2

SMILES	Activity
CC1(C)[C@H](NC(=O)c2ccc(N3CCN(C4CC5(CCN(c6cccc7nnn(C8CCC(=O)NC8=O)c(=O)c67)CC5)C4)CC3)cc2)C(C)(C)[C@H]1Oc1ccc(C#N)c(Cl)c1 (stereo partly specified)	26%
CC1(C)[C@H](NC(=O)c2ccc(N3CCN(CC4CCN(c5cccc6nnn(C7CCC(=O)NC7=O)c(=O)c56)CC4)CC3)cc2)C(C)(C)[C@H]1Oc1ccc(C#N)c(Cl)c1 (stereo partly specified)	77%
CC1(C)[C@H](NC(=O)c2ccc(N3CCN(CC4CCN(C(=O)COc5ccc6nnn(C7CCC(=O)NC7=O)c(=O)c6c5)CC4)CC3)cc2)C(C)(C)[C@H]1Oc1ccc(C#N)c(Cl)c1 (stereo partly specified)	40%
CC1(C)[C@H](NC(=O)c2ccc(N3CCN(CC4CCN(c5ccc6c(=O)n(C7CCC(=O)NC7=O)nnc6c5)CC4)CC3)cc2)C(C)(C)[C@H]1Oc1ccc(C#N)c(Cl)c1 (stereo partly specified)	60%
CC1(C)[C@H](NC(=O)c2ccc(N3CCN(CCC4CCN(c5cccc6nnn(C7CCC(=O)NC7=O)c(=O)c56)CC4)CC3)cc2)C(C)(C)[C@H]1Oc1ccc(C#N)c(Cl)c1 (stereo partly specified)	31%

Biological target: T1, Protein cereblon/Androgen receptor
Assay: Protac activity at CRBN/AR in human LNCaP cells assessed as AR degradation at 0.1 uM by western blotting analysis relative to control
Type: cell-based
Conditions: not given
How it was run: as §2

SMILES	Activity
CC1(C)[C@H](NC(=O)c2ccc(N3CCN(C4CC5(CCN(c6cccc7nnn(C8CCC(=O)NC8=O)c(=O)c67)CC5)C4)CC3)cc2)C(C)(C)[C@H]1Oc1ccc(C#N)c(Cl)c1 (stereo partly specified)	0%
CC1(C)[C@H](NC(=O)c2ccc(N3CCN(CC4CCN(c5cccc6nnn(C7CCC(=O)NC7=O)c(=O)c56)CC4)CC3)cc2)C(C)(C)[C@H]1Oc1ccc(C#N)c(Cl)c1 (stereo partly specified)	15%
CC1(C)[C@H](NC(=O)c2ccc(N3CCN(CC4CCN(C(=O)COc5ccc6nnn(C7CCC(=O)NC7=O)c(=O)c6c5)CC4)CC3)cc2)C(C)(C)[C@H]1Oc1ccc(C#N)c(Cl)c1 (stereo partly specified)	89%
CC1(C)[C@H](NC(=O)c2ccc(N3CCN(CC4CCN(c5ccc6c(=O)n(C7CCC(=O)NC7=O)nnc6c5)CC4)CC3)cc2)C(C)(C)[C@H]1Oc1ccc(C#N)c(Cl)c1 (stereo partly specified)	28%
CC1(C)[C@H](NC(=O)c2ccc(N3CCN(CCC4CCN(c5cccc6nnn(C7CCC(=O)NC7=O)c(=O)c56)CC4)CC3)cc2)C(C)(C)[C@H]1Oc1ccc(C#N)c(Cl)c1 (stereo partly specified)	0%
